Laboratory results published in ChEMBL document CHEMBL1146596, “New lupane derived compounds with pro-apoptotic activity in cancer cells: synthesis and structure-activity relationships” (2003).

Legend:
SK-MEL3 = test: Tested for cytotoxicity against human melanoma MEL-3 cell line; format: functional
Outline: (§1)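 Cells were kept in DMEM/RPMI 1640 with 10% fetal calf serum, 2 mM glutamine and antibiotics. They were seeded at 2500–30 000 cells/well according to growth characteristics and preincubated 24 h at 37 °C, 5% CO2. Four-fold compound dilutions were tested in duplicate for 72 h. MTT was then added for 1–4 h, the formazan was dissolved in 10% SDS (pH 5.5) overnight, and OD was read at 540 nm. Survival was taken relative to mean control, and TCS50 was derived from dose–response curves.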

MDA-MB-238 = test: Tested for cytotoxicity against human breast cancer MDA-MB-238 cell line; format: functional; outline: as §1
B16 [1] = test: Tested for cytotoxicity against mouse melanoma B16F cell line; format: functional; outline: as §1
U2OS = test: Tested for cytotoxicity against human osteosarcoma U2OS cell line; format: functional; outline: as §1
DU-145 = test: Tested for cytotoxicity against human prostate cancer DU145 cell line; format: functional; outline: as §1
K562 [2] = test: Tested for cytotoxicity against human […] leukemia K562-FLU D-CEM cell line; format: functional
Outline: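 Cytotoxicity by MTT in fludarabine-resistant K562 subline (K562-FLUD), cultured in DMEM/RPMI 1640 with 10% fetal calf serum. Cells seeded at 2500–30 000/well, preincubated 24 h at 37 °C, 5% CO2. Fourfold dilutions in duplicate, 72 h exposure. MTT 1–4 h, formazan dissolved in 10% SDS overnight, OD 540 nm. Survival relative to control; TCS50 taken from dose–response curves.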

CEM-DNR [3] = test: Tested for cytotoxicity against human T-lymphoblastic leukemia CEM-DNR bulk cell line; format: functional; outline: as §1
MCF7 = test: Tested for cytotoxicity against human breast cancer MCF-7 cell line; format: functional; outline: as §1
Homo sapiens = species on record: Homo sapiens; test: Tested for cytotoxicity against human normal lymphocytes; format: functional; outline: as §1
CEM-VCR 1/D/5 = test: Tested for cytotoxicity against human T-lymphoblastic leukemia CEM-VCR 1/D5 cell line; format: functional; outline: as §1
OVCAR-3 = test: Tested for cytotoxicity against human ovarian cancer OVCAR-3 cell line; format: functional; outline: as §1
CCRF-CEM [4] = test: Tested for cytotoxicity against human T-lymphoblastic leukemia CEM cell line; format: functional; outline: as §1
Caco-2 = test: Tested for cytotoxicity against human colon cancer Caco-2 cell line; format: functional; outline: as §1
CEM-DNR [5] = test: Tested for cytotoxicity against human T-lymphoblastic leukemia CEM-DNR 1/C2 cell line; format: functional; outline: as §1
A549 = test: Tested for cytotoxicity against human lung adenocarcinoma A549 cell line; format: functional; outline: as §1
B16 [6] = test: Tested for cytotoxicity against mouse melanoma B16 cell line; format: functional; outline: as §1
K562 [7] = test: Tested for cytotoxicity against human […] leukemia K562-CdA cell line; format: functional; outline: as §1
K562 [8] = test: Tested for cytotoxicity against human […] leukemia K562 cell line; format: functional; outline: as §1
SAOS-2 = test: Tested for cytotoxicity against human […] Saos2 cell line; format: functional; outline: as §1
U-87 MG = test: Tested for cytotoxicity against human glioblastoma U87MG cell line; format: functional, U-87MG ATCC; outline: as §1
HepG2 = test: Tested for cytotoxicity against human hepatocellular carcinoma HepG2 cell line; format: functional; outline: as §1
BT-549 = test: Tested for cytotoxicity against human breast cancer BT549 cell line; format: functional; outline: as §1
CEM-VCR = test: Tested for cytotoxicity against human T-lymphoblastic leukemia CEM-VCR bulk cell line; format: functional; outline: as §1
K562 [9] = test: Tested for cytotoxicity against human […] leukemia K562-ARA-C cell line; format: functional; outline: as §1
CEM-VCR 1/F3 = test: Tested for cytotoxicity against human T-lymphoblastic leukemia CEM-VCR 1/F3 cell line; format: functional; outline: as §1
LNCaP = test: Tested for cytotoxicity against human prostate cancer LNCaP cell line; format: functional; outline: as §1
CCRF-CEM [10] = test: Cytotoxicity against chemosensitive CEM-T lymphoblastc leukemia cell line.; format: functional, Homo sapiens; outline: as §1
NIH3T3 = test: Tested for cytotoxicity against mouse immortalized fibroblast NIH3T3 cell line; format: functional; outline: as §1
HT-29 = test: Tested for cytotoxicity against human colon cancer HT-29 cell line; format: functional; outline: as §1
K562 [11] = test: Tested for cytotoxicity against human […] leukemia K562-GEM cell line; format: functional; outline: as §1
SW-620 = test: Tested for cytotoxicity against human colon cancer SW620 cell line; format: functional; outline: as §1

SMILES	TCS50 (SK-MEL3)	TCS50 (MDA-MB-238)	TCS50 (B16 [1])	TCS50 (U2OS)	TCS50 (DU-145)	TCS50 (K562 [2])	TCS50 (CEM-DNR [3])	TCS50 (MCF7)	TCS50 (Homo sapiens)	TCS50 (CEM-VCR 1/D/5)	TCS50 (OVCAR-3)	TCS50 (CCRF-CEM [4])	TCS50 (Caco-2)	TCS50 (CEM-DNR [5])	TCS50 (A549)	TCS50 (B16 [6])	TCS50 (K562 [7])	TCS50 (K562 [8])	TCS50 (SAOS-2)	TCS50 (U-87 MG)	further results
C=C(C=O)[C@@H]1CC[C@]2(C(=O)O)CC[C@]3(C)[C@H](CC[C@@H]4[C@@]5(C)CC[C@H](OC(C)=O)C(C)(C)[C@@H]5CC[C@]43C)C12 (stereo partly drawn)	3.68 µM	2.37 µM	12.4 µM	3.94 µM	2.75 µM	1.27 µM	3.26 µM	4.3 µM	24.9 µM	7.82 µM	2.59 µM	4 µM	7.72 µM	1.58 µM	43.27 µM	9.32 µM	2.13 µM	15.12 µM	4.8 µM	98.3 µM	TCS50 (HepG2): 7.12 µM; TCS50 (BT-549): 6.28 µM; TCS50 (CEM-VCR): 6.95 µM; TCS50 (K562 [9]): 1.59 µM; TCS50 (CEM-VCR 1/F3): 5.94 µM; TCS50 (LNCaP): 3.55 µM; TCS50 (CCRF-CEM [10]): 4 µM; TCS50 (NIH3T3): 15.7 µM; TCS50 (HT-29): 12.31 µM; TCS50 (K562 [11]): 2.36 µM; TCS50 (SW-620): 5.86 µM
COC(=O)[C@@]12CC[C@]3(C)[C@H](CC[C@@H]4[C@@]5(C)CC[C@H](OC(C)=O)C(C)(C)[C@@H]5CC[C@]43C)C1=C(C(C)C)C(=O)C2=O	5.86 µM	3.28 µM	67.9 µM	4.28 µM	1.98 µM	4.85 µM	5.18 µM	12.9 µM	85.3 µM	12.5 µM	4.65 µM	4.4 µM	8.13 µM	10.3 µM	6.7 µM	35.4 µM	5.17 µM	1.85 µM	7.9 µM	23.8 µM	TCS50 (HepG2): 5.14 µM; TCS50 (BT-549): 15.3 µM; TCS50 (CEM-VCR): 28.2 µM; TCS50 (K562 [9]): 6.42 µM; TCS50 (CEM-VCR 1/F3): 38.3 µM; TCS50 (LNCaP): 3.26 µM; TCS50 (CCRF-CEM [10]): 4.4 µM; TCS50 (NIH3T3): 96.8 µM; TCS50 (HT-29): 5.23 µM; TCS50 (K562 [11]): 5.04 µM; TCS50 (SW-620): 5.89 µM
CC(=O)OC[C@@]1(C(=O)O)CC[C@]2(C)[C@H](CC[C@@H]3[C@@]4(C)CC[C@H](OC(C)=O)C(C)(C)[C@@H]4CC[C@]32C)C1=O	1.28 µM	1.35 µM	4.66 µM	1.53 µM	0.84 µM	0.35 µM	1.05 µM	2.3 µM	12.5 µM	2.93 µM	0.9 µM	1 µM	2.97 µM	0.61 µM	2.8 µM	0.43 µM	0.28 µM	0.19 µM	1.78 µM	1.85 µM	TCS50 (HepG2): 1.67 µM; TCS50 (BT-549): 2.03 µM; TCS50 (CEM-VCR): 2.51 µM; TCS50 (K562 [9]): 0.63 µM; TCS50 (CEM-VCR 1/F3): 3.27 µM; TCS50 (LNCaP): 1.12 µM; TCS50 (CCRF-CEM [10]): 1 µM; TCS50 (NIH3T3): 7.21 µM; TCS50 (HT-29): 3.57 µM; TCS50 (K562 [11]): 0.94 µM; TCS50 (SW-620): 1.22 µM
